Hits are enriched below; roughly 2.3% of the tested compounds scored in any of these assays.
OXTR agonist: human OXTR agonists, primary screen, fluorescence, CHO-OTR cells, Fluo-8 calcium. AID 2435, 2010. Oxytocin receptor (Homo sapiens), P30559. actives 0.32% (n = 320,000). Fluo-8 calcium fluorescence; normalized: DMSO 0%, oxytocin 100%. activation, % at 3 µM;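 active = activation above the mean of all tested compounds plus 3 SD, cutoff set per screening run, cut at about 20% in these data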;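 also: peak over basal fluorescence ratio from a 100 s FLIPR kinetic read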
TAAR1 antagonist: human TAAR1 antagonists, primary screen, Fluo-8 calcium fluorescence, CHO RD-HGA16 cells. inhibition, % at 3 µM. antagonist. Trace amine-associated receptor 1 (Homo sapiens), Q96RJ0. actives 1.5% (n = 360,000). AID 624466, 2012;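 active = inhibition above a per-plate cutoff, the mean inhibition of test compounds on that plate plus 3 SD, cut at about 49% in these data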;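 also: 0% = DMSO plus EC80 beta-PEA response and 100% = DMSO alone without agonist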
Target sequence (Q96RJ0 whole entry, looked up): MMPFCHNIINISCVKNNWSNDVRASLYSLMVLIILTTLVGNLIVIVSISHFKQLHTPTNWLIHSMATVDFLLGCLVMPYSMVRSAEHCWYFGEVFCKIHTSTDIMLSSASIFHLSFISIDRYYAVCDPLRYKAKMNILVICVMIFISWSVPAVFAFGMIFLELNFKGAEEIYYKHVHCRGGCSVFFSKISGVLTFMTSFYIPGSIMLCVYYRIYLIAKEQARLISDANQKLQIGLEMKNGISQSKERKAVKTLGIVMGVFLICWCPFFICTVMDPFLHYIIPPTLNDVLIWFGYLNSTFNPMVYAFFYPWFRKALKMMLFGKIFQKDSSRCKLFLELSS
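System: RD-HGA16 CHO cells with stable hTAAR1 and Gα16 | Probe or stimulus: EC80 β-phenethylamine stimulus | Dosing: 3 µM, single point | Times: Dye loading 75 min at 37 °C, then 30 min room temperature | Measured by: Fluo-8 calcium-sensitive fluorescence | Read-out basis: % inhibition of agonist calcium response | Replicates: n of 1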
V1R ag counter: agonists of human V1a receptor, primary screen, counter-screen for OXTR agonist project, fluorescence, CHO-V1R cells | Vasopressin V1a receptor (Homo sapiens), P37288 | Fluo-8 calcium fluorescence, agonist mode; 0% DMSO, 100% 3 nM vasopressin | activation, % at 3 µM | actives 0.25% (n = 320,000) | AID 2797, 2010;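 active = activation above the mean activation of all tested compounds plus 3 SD, per screening run, cut at about 20% in these data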;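 also: signal is peak over basal fluorescence ratio across a 100 second FLIPR read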
Target sequence (P37288 whole entry, looked up): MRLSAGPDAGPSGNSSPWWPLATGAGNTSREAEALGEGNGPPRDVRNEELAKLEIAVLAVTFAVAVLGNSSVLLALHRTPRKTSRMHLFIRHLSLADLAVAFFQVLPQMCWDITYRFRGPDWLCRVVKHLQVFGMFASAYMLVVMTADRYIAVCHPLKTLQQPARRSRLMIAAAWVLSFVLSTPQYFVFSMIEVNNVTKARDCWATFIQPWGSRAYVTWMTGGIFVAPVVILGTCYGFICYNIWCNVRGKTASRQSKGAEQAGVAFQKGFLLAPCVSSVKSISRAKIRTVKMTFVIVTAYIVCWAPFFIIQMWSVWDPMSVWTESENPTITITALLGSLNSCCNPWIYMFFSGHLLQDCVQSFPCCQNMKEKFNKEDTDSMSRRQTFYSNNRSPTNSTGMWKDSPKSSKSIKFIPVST
TAAR1 agonist: human TAAR1 agonists, primary screen, Fluo-8 calcium fluorescence, CHO RD-HGA16 cells | vehicle wells 0%, saturating PEA agonist 100% | Trace amine-associated receptor 1 (Homo sapiens), Q96RJ0 | AID 624467, 2012 | activation, % at 3 µM | actives 0.99% (n = 360,000);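 active = activation above the mean activation of all test compounds in the run plus 3 SD, cut at about 38% in these data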
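Test system: RD-HGA16 (CHO) cells co-expressing Gα16 and hTAAR1; dosing: one-point dosing at 3 µM (nominal); timing: 17-24 h seeding, 75 min 37 °C dye, 30 min RT; signal: kinetic Fluo-8 calcium fluorescence; read-out basis: % activation relative to PEA EC100 response; controls: DMSO and PEA EC100; replicates: n 1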
OXTR potentiate: human OXTR potentiators, primary screen, fluorescence, CHO-OTR cells, Fluo-8 calcium; Oxytocin receptor (Homo sapiens), P30559; Fluo-8 calcium fluorescence, potentiator mode; 0% = oxytocin EC15, 100% = EC100; activation, % at 3 µM; actives 0.061% (n = 320,000); AID 2445, 2010;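 active = activation above that plate's cutoff, the mean activation of tested compounds plus 3 SD, cut at about 6.6% in these data, passing the limit was not always enough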;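 also: 100% uses oxytocin at 75 nM as the full agonist control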
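System: human OTR in CHO cells / Also added: sub-maximal oxytocin, roughly EC15 / Control set: EC15 oxytocin low, 75 nM oxytocin high / Schedule: 6 min compound pre-incubation at room temperature, 100 s kinetic read / Compound: single-point 3.0 µM / Replication: singlicate / Technique: Fluo-8 calcium dye fluorescence / Read-out basis: % activation of max/min ratio relative to oxytocin controls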
TAAR1 nonsel count: nonselective antagonists in TAAR1 counter-screen cells, counter-screen for hTAAR1 antagonist project, cell-based, fluorescence, calcium. actives 77% (n = 2,400). AID 651780, 2012. inhibition, % at 3 µM. counterscreen cell line, antagonist mode. shares compounds with TAAR1 antagonist; in the data active = inhibition above about 22%;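 also: CHO-Ga16 host cells stimulated with ATP at an EC80 level; 0% = agonist EC80 plus vehicle and 100% = vehicle without agonist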
TAAR1 antag conf: human TAAR1 antagonists, retest of hits, confirmation, cell-based, fluorescence; shares compounds with TAAR1 antagonist; AID 651785, 2012; inhibition, % at 3 µM; TAAR1-expressing cells, fluorescence antagonist read-out; actives 40% (n = 2,400); in the data active = inhibition above about 49%;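 also: CHO-Ga16 host cells challenged with agonist PEA near its EC80; 0% = agonist at EC80 plus vehicle and 100% = vehicle with no agonist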
Ga16 nonsel ag: calcium activation in Ga16-expressing cells, counter-screen for TAAR1 antagonist project, cell-based, fluorescence; actives 18% (n = 2,400); shares compounds with TAAR1 antagonist; agonist counterscreen; activation, % at 3 µM; in the data active = activation above about 12%;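 also: 0% = vehicle wells and 100% = saturating stimulus response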
TAAR1 ag count: TAAR1 activation by candidate antagonists – cell-based, fluorescence, counter-screen for TAAR1 antagonist project | shares compounds with TAAR1 antagonist | hTAAR1 cell line, agonist mode | activation, % at 3 µM | actives 2% (n = 2,400) | AID 651955, 2012; in the data active = activation above about 37%;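 also: CHO cells stably expressing TAAR1 with calcium dye readout; 0% = DMSO vehicle and 100% = full agonist response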
* = called active by the depositor.

What do the screens show for `CC(=O)Nc1cc(-c2ccccc2N(C)C)cn2c(-c3ccccc3)cnc12`?
TAAR1 antagonist: 40.1; TAAR1 agonist: 18.6

How did O=C1N[C@H](Cc2ccccc2)COC(=O)[C@H](Cc2ccc(F)cc2)C/C=C\C[C@@H]1CC(=O)N(CCO)Cc1ccccc1 do in these assays?
OXTR agonist: 1.4; TAAR1 antagonist: 54.1*; V1R ag counter: 3.2; TAAR1 agonist: 34.6; OXTR potentiate: -3.6; TAAR1 nonsel count: 32.0*; TAAR1 antag conf: 49.2*; Ga16 nonsel ag: 12.3*; TAAR1 ag count: 16.5

What do the screens show for `CCOC(=O)c1c(C)[nH]c(C)c1C(=O)CSc1nc2ccccc2c(=O)n1-c1ccccc1C`?
OXTR agonist: -2.4; TAAR1 antagonist: 56.8*; V1R ag counter: -0.7; TAAR1 agonist: 13.8; OXTR potentiate: 2.1; TAAR1 nonsel count: 26.0*; TAAR1 antag conf: 47.2; Ga16 nonsel ag: 7.1; TAAR1 ag count: 13.8

Results for Cc1ccccc1N(C(=O)c1snc(C(N)=O)c1N)C(C(=O)NC1CCCCC1)c1ccc(O)cc1 (centres undefined) ?
OXTR agonist: 1.6; TAAR1 antagonist: 72.5*; V1R ag counter: 3.7; TAAR1 agonist: 2.6; OXTR potentiate: -13.2; TAAR1 nonsel count: 19.8; TAAR1 antag conf: 56.2*; Ga16 nonsel ag: 5.3; TAAR1 ag count: 2.7

What do the screens show for `COc1ccc(/C=N/NC(=O)c2nc(-c3ccccc3)cc(-c3ccccc3)n2)cc1O`?
OXTR agonist: 4.2; TAAR1 antagonist: 62.7*; V1R ag counter: 6.4; TAAR1 agonist: 10.5; OXTR potentiate: -15.9; TAAR1 nonsel count: 34.8*; TAAR1 antag conf: 52.8*; Ga16 nonsel ag: 6.2; TAAR1 ag count: 3.7

How did COc1ccccc1CCn1cnc(-c2ccc(F)cc2)c1CC(C)C do in these assays?
TAAR1 antagonist: 62.6*; TAAR1 agonist: 27.1; TAAR1 nonsel count: 29.1*; TAAR1 antag conf: 62.1*; Ga16 nonsel ag: 11.1; TAAR1 ag count: 66.4*

What do the screens show for `Cn1nc(CC(=O)NC2CCCCCCCCCCC2)c2ccccc2c1=O`?
OXTR agonist: 0.4; TAAR1 antagonist: -3.3; V1R ag counter: 0.6; TAAR1 agonist: 3.4; OXTR potentiate: -1.5

Results for COc1cccc(/C=C(/C(=O)OCC(N)=O)c2ccccc2)c1 ?
OXTR agonist: -1.2; TAAR1 antagonist: 105.0*; V1R ag counter: -0.3; TAAR1 agonist: 10.3; OXTR potentiate: -2.7; TAAR1 nonsel count: 1.1; TAAR1 antag conf: -2.5; Ga16 nonsel ag: 2.0; TAAR1 ag count: 4.9

How did Oc1c(N=NC(=S)Nc2ccccc2F)c2ccccc2n1Cc1ccccc1F do in these assays?
OXTR agonist: 0.3; TAAR1 antagonist: 54.4*; V1R ag counter: -1.3; TAAR1 agonist: 7.4; OXTR potentiate: -8.6; TAAR1 nonsel count: -2.4; TAAR1 antag conf: 29.7; Ga16 nonsel ag: 4.5; TAAR1 ag count: 4.4

How did COc1cc(C)ccc1OCC(=O)OCC(=O)c1[nH]c(C)c(C(C)=O)c1C do in these assays?
OXTR agonist: 5.7; TAAR1 antagonist: 26.9; V1R ag counter: 6.9; TAAR1 agonist: 7.5; OXTR potentiate: -8.9

How did CCCN1C(=O)/C(=C/c2c(NCCCOC(C)C)nc3c(C)cccn3c2=O)SC1=S do in these assays?
OXTR agonist: 4.9; V1R ag counter: 4.3; OXTR potentiate: -11.5

How did O=C(N/N=C/c1c[nH]c2ccccc12)c1cc(Cl)ccc1O do in these assays?
OXTR agonist: 1.0; TAAR1 antagonist: 8.6; V1R ag counter: 9.4; TAAR1 agonist: 6.7; OXTR potentiate: -12.5

Results for O=[N+]([O-])c1ccc(N/N=C/c2c[nH]c3ccccc23)cc1 ?
OXTR agonist: 25.2*; TAAR1 antagonist: 89.4*; V1R ag counter: 23.6*; TAAR1 agonist: 25.1; OXTR potentiate: -20.6; TAAR1 nonsel count: 35.7*; TAAR1 antag conf: 62.7*; Ga16 nonsel ag: 17.6*; TAAR1 ag count: 9.4

What do the screens show for `Cc1ccc(C(=O)Nc2cccc(N3C(=O)C4CCC(C)CC4C3=O)c2)cc1` (centres undefined)?
OXTR agonist: 1.3; TAAR1 antagonist: 71.3*; V1R ag counter: 4.7; TAAR1 agonist: 11.9; OXTR potentiate: -6.4; TAAR1 nonsel count: 31.0*; TAAR1 antag conf: 50.3*; Ga16 nonsel ag: 7.5; TAAR1 ag count: 4.7

Results for CC(C)NS(=O)(=O)c1ccc(Oc2ncc(C(F)(F)F)cc2Cl)cc1 ?
OXTR agonist: 1.5; TAAR1 antagonist: -24.5; V1R ag counter: 5.5; TAAR1 agonist: 28.3; OXTR potentiate: -23.0

How did COC(=O)[C@]12CCCCC=C1N(CCc1ccc(OC)c(OC)c1)C(=O)[C@H](CC(=O)N1CCCC1)C2 do in these assays?
TAAR1 antagonist: 34.5; TAAR1 agonist: 8.5

Results for CCOc1ccc(N2C(=O)C(Cl)=C(Nc3ccccc3O)C2=O)cc1 ?
OXTR agonist: 5.2; TAAR1 antagonist: 56.7*; V1R ag counter: 6.3; TAAR1 agonist: 15.2; OXTR potentiate: -4.0; TAAR1 nonsel count: 27.8*; TAAR1 antag conf: 38.6; Ga16 nonsel ag: 12.0*; TAAR1 ag count: 6.6

What do the screens show for `COc1ccc(OC)c(NC(=O)C2(C)CCN2Cc2cccc(OC)c2F)c1` (centres undefined)?
TAAR1 antagonist: 51.4*; TAAR1 agonist: -0.5; TAAR1 nonsel count: 15.1; TAAR1 antag conf: 29.9; Ga16 nonsel ag: 1.2; TAAR1 ag count: -1.5

What do the screens show for `COc1ccc(Sc2ccc(-c3nc4cnccn4c3NC3CCCCC3)cc2OC)cc1`?
OXTR agonist: 0.7; TAAR1 antagonist: 57.8*; V1R ag counter: 1.1; TAAR1 agonist: 10.1; OXTR potentiate: -0.4; TAAR1 nonsel count: 29.1*; TAAR1 antag conf: 41.3; Ga16 nonsel ag: 3.5; TAAR1 ag count: 4.0

How did Cc1ccc(S(=O)(=O)N2CCOCC2)cc1C(=O)Nc1ccc(-c2cn3ccsc3n2)cc1 do in these assays?
OXTR agonist: 0.1; TAAR1 antagonist: 73.7*; V1R ag counter: 2.4; TAAR1 agonist: 17.9; OXTR potentiate: -9.5; TAAR1 nonsel count: 30.4*; TAAR1 antag conf: 74.5*; Ga16 nonsel ag: 10.1; TAAR1 ag count: 8.7

Results for Cc1ccc(NC(=O)c2ccc(N3C(=O)C4CC=C(Cl)CC4C3=O)cc2)cc1 (centres undefined) ?
OXTR agonist: 6.6; TAAR1 antagonist: 62.5*; V1R ag counter: 5.2; TAAR1 agonist: 26.9; OXTR potentiate: -8.4; TAAR1 nonsel count: 23.8*; TAAR1 antag conf: 44.8; Ga16 nonsel ag: 13.4*; TAAR1 ag count: 14.5
